Measurements as given in ChEMBL document CHEMBL1124862 (J Med Chem, 1990).

What was measured:
[1] = biological target: T1, 5-hydroxytryptamine receptor 1A (Rattus norvegicus, UniProt P19327); assay: Displacement of [3H]8-OH-DPAT from rat cortex 5-hydroxytryptamine 1A receptor
T1 sequence (P19327 whole entry): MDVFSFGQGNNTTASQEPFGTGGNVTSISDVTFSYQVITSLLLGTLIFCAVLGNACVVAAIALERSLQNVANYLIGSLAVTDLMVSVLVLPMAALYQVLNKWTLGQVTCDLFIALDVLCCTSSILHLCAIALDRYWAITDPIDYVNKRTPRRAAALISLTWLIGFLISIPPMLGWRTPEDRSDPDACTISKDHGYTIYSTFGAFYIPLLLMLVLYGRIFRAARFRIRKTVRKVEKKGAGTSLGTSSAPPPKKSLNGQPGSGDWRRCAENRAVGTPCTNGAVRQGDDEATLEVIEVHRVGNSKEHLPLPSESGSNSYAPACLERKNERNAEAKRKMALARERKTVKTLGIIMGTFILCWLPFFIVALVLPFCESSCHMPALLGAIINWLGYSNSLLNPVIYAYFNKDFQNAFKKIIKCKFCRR

[2] = biological target: T2, 5-hydroxytryptamine receptor 1B (Rattus norvegicus, UniProt P28564); assay: Inhibitory activity against 5-hydroxytryptamine 1B receptor of rat cortex using [3H]5-HT
Procedure, shortened: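 Competition binding in rat cortex membranes, using the radioligand named in each line at a concentration of approximately its K_D.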

[3] = biological target: Serotonin 2 (5-HT2) receptor (Rattus norvegicus, UniProt P30994+P08909+P14842); assay: Compound was evaluated for its inhibitory activity against 5-hydroxytryptamine 2 receptor of rat anterior cortex using [3H]ketanserin as the radioligand
[4] = biological target: T2, 5-hydroxytryptamine receptor 1B; assay: Inhibitory activity against 5-hydroxytryptamine 1B receptor of rat cortex using [3H]5-HT as the radioligand.
[5] = biological target: 5-HT1A receptor (Cavia porcellus, UniProt A0A286Y074); assay: Inhibition of Forskolin-stimulated adenylate cyclase activity against 5-hydroxytryptamine 1A receptor of guinea pig hippocampus; type: functional, tissue-based
Procedure, shortened: (§1)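 Washed membranes came from guinea pig hippocampus, rat substantia nigra or guinea pig substantia nigra. They were incubated at 30 °C with [α-³²P]ATP, 3 μM forskolin and varying agonist concentrations. The reaction was stopped with 3% SDS. [³²P]cAMP was isolated by two-column chromatography and counted by scintillation, in pmol/mg protein/min. Points were run in triplicate, and EC50 came from at least three experiments.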

[6] = species on record: Rattus norvegicus; assay: Effect of direct injection into the PVN (paraventricular medial hypothalamus) of rats on feeding behavior and the inhibition of food intake; type: functional
Procedure, shortened: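 Seven days later they were food-deprived for 24 h with water available. Each rat received a PVN infusion at 1 μL/min of test agent (16 μg) or 5-HT (32 μg) in 0.9% NaCl, or vehicle. Food eaten over 30 min was weighed. Groups were compared by two-tailed t test, and rats with misplaced cannulae were excluded after histology.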

[7] = biological target: T2, 5-hydroxytryptamine receptor 1B; assay: Inhibition of Forskolin-stimulated adenylate cyclase activity against 5-hydroxytryptamine 1B receptor of rat substantia nigra; type: functional; procedure, shortened: as §1
[8] = biological target: 5-hydroxytryptamine receptor 1D (Cavia porcellus, UniProt Q60484); assay: Inhibition of Forskolin-stimulated adenylate cyclase activity against 5-hydroxytryptamine 1D receptor of guinea pig substantia nigra
Procedure, shortened: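 Washed membranes from freshly dissected guinea pig substantia nigra, incubated at 30 °C with [α-³²P]ATP plus 3 μM forskolin and varying agonist concentrations. Reaction stopped with 3% SDS. [³²P]cAMP separated from [³²P]ATP on two columns and counted by liquid scintillation, as pmol/mg protein/min. EC50 from at least three experiments, each in triplicate.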

T2 sequence (P28564 whole entry): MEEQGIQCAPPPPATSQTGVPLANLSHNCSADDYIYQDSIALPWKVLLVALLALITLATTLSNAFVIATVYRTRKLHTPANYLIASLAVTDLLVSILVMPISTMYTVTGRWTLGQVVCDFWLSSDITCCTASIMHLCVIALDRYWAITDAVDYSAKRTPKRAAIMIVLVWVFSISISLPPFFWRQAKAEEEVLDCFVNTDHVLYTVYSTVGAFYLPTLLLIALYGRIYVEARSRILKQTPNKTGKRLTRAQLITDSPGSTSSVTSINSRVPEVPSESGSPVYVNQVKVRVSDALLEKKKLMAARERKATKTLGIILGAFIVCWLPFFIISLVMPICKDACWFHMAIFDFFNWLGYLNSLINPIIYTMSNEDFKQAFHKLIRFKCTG
5-hydroxytryptamine receptor 1D, sequence (Q60484 whole entry): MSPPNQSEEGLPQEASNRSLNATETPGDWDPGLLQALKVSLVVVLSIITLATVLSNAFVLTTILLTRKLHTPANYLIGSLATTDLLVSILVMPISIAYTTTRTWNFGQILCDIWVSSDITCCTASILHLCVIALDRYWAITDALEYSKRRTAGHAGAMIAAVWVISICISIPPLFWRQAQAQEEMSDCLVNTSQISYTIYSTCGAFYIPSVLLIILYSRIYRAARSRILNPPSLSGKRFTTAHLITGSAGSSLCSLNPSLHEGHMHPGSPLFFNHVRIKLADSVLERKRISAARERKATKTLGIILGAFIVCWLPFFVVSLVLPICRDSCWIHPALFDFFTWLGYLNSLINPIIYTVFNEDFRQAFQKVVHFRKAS

Row | SMILES | IC50 [1] | IC50 [2] | IC50 [3] | other results
1 | Oc1ccc2[nH]cc(C3=CCNCC3)c2c1 | 30 nM | 1.2 nM |  | 
2 | N#Cc1ccc2[nH]cc(C3=CCNCC3)c2c1 | 32 nM | 0.8 nM |  | 
3 | Fc1ccc2[nH]cc(C3=CCNCC3)c2c1 | 65 nM | 1.9 nM |  | 
4 | CN1CCN(c2nc3cc(C(F)(F)F)ccc3n3cccc23)CC1 | 19 nM | 150 nM | 6.8 µM | 
5 | FC(F)(F)c1cccc(N2CCNCC2)c1 | 290 nM | 27 nM | 0.57 µM | 
6 | Brc1ccc2[nH]cc(C3=CCNCC3)c2c1 | 13 nM | 3.2 nM |  | 
7 | C1=C(c2c[nH]c3ccccc23)CCNC1 | 140 nM |  |  | IC50 [4]: 3.7 nM
8 | FC(F)(F)c1ccc2c(c1)nc(N1CCNCC1)c1cccn12 | 37 nM | 21 nM | > 10 µM | 
9 | Clc1ccc2[nH]cc(C3=CCNCC3)c2c1 | 26 nM | 3.3 nM |  | 
10 | O=[N+]([O-])c1ccc2[nH]cc(C3=CCNCC3)c2c1 | 36 nM | 3.5 nM |  | 
11 | Oc1ccc2[nH]cc(C3=CCNCC3)c2n1 | 3000 nM | 15 nM | > 10 µM | EC50 [5]: > 10 µM; g/30min [6]: 0.12; EC50 [7]: 56 nM
12 | COc1ccc2[nH]cc(C3=CCNCC3)c2c1 [RU-24969] |  | 2 nM |  | 
13 | NCCc1c[nH]c2ccc(O)cc12 [SEROTONIN] |  |  |  | EC50 [8]: 16 nM; g/30min [6]: 1.15
